According to article PMC6697619 (Cell chemical biology, 2019):
“And” between values parts separate entries of the source, which are not always exact repeats. Identical values can stand only once. “Also recorded” adds a separate entry of the source. Like-named read-outs stand apart in the source and are kept apart here.

Key:
[1] = system: HCT-116 colorectal cancer cells; experiment: XTT cell viability assay, HCT-116; type: cell-based, human; conditions: for GI50: read-out: GI50 HCT-116
[2] = system: normal colon cells (CoN, ATCC CRL-1790); experiment: XTT cell viability assay, normal colon cells; type: cell-based, human; conditions: read-out: GI50 normal colon
[3] = system: tRNA (Lys,3); experiment: DSF specificity screen, tRNA; type: binding; conditions: 5 μM compound, up to 5-fold molar excess
How it was run: (§1)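 Thermal melt by DSF with SYBR Green: each RNA was exposed to 5 μM test compound and its Tm was determined. Melts were run continuously up to 99°C at 0.09°C/s, with 5 acquisitions per °C and 0.75 s integration. Tm was taken as the half-denatured temperature from a 4PL sigmoidal fit of fluorescence against temperature.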

[4] = system: miRs -1246, -203a-3p, -200b-3p, -361; experiment: RT-qPCR of other miRs in HCT-116 cells; type: cell-based, human; conditions: 50 nM, 0-24 h
How it was run: (§2)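 HCT-116 cells at 50–60% confluence were given 50 nM test compound, and RNA was extracted at time points from 0 to 24 h. miRNAs were quantified by RT-qPCR with LNA primers: 95°C 10 min, then 45 cycles of 95°C 10 s, 60°C 1 min and 95°C 10 s. U6 snRNA served as reference and UniSp6 as spike-in control; run in triplicate.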

[5] = system: miR-21; experiment: RT-qPCR of miR-21 expression in HCT-116 cells; type: cell-based, human; conditions: 50 nM, within 2 hours post-treatment
How it was run: as §2

[6] = system: pre-miR-21; experiment: Differential scanning calorimetry; type: binding; conditions: 30 μM pre-miR-21, 300 μM bPGN
How it was run: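 Pre-miR-21 (30 μM), with or without 300 μM test compound, in 0.25 mM Tris-HCl pH 7.5, 0.25 mM NaCl and 1.5% DMSO, degassed. The cell was pressurised to 30 psi and run through 8 alternating up/down scans at 60°C/hr with a 16 s filter. The first up scan was subtracted, the baseline corrected, and the data fitted to a non-2-state unfolding model to give Tm and enthalpy for each transition.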

[7] = system: HIV TAR; experiment: DSF specificity screen, HIV TAR; type: binding; conditions: 5 μM compound, up to 5-fold molar excess
How it was run: as §1

[8] = system: pre-miR-638; experiment: DSF specificity screen, pre-miR-638; type: binding; conditions: 5 μM compound, up to 5-fold molar excess
How it was run: as §1

[9] = system: PTEN; experiment: RT-qPCR of PTEN transcript in HCT-116 cells; type: cell-based, human
[10] = system: pre-miR-21; experiment: RT-qPCR of pre-miR-21 expression in HCT-116 cells; type: cell-based, human; conditions: 50 nM, up to 24 hours post-treatment
[11] = system: PDCD4; experiment: RT-qPCR of PDCD4 transcript in HCT-116 cells; type: cell-based, human
[12] = system: Pdcd4 and PTEN; experiment: Western blot of Pdcd4 and PTEN protein in HCT-116 cells; type: cell-based, human; conditions: 50 nM, within 24 hours post-treatment
How it was run: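 HCT-116 cells treated with 50 nM test compound were harvested at 0–36 h. Lysates were TCA/acetone precipitated, redissolved in 8 M urea, and 20 μg protein per lane was separated on 4–12% Bis-Tris gels, then dry-transferred to PVDF. Blots were probed with mouse anti-PDCD4 or anti-PTEN plus rabbit anti-GAPDH (internal control) and detected with IR-dye secondaries.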

[13] = target: Dicer-mediated processing of pre-miR-21 (Homo sapiens, UniProt Q9UPY3); experiment: Dicer processing assay; type: biochemical; conditions: for shift in Tm in the presence of Dicer: vs DMSO only control
Chain of Dicer-mediated processing of pre-miR-21 (Q9UPY3 whole entry): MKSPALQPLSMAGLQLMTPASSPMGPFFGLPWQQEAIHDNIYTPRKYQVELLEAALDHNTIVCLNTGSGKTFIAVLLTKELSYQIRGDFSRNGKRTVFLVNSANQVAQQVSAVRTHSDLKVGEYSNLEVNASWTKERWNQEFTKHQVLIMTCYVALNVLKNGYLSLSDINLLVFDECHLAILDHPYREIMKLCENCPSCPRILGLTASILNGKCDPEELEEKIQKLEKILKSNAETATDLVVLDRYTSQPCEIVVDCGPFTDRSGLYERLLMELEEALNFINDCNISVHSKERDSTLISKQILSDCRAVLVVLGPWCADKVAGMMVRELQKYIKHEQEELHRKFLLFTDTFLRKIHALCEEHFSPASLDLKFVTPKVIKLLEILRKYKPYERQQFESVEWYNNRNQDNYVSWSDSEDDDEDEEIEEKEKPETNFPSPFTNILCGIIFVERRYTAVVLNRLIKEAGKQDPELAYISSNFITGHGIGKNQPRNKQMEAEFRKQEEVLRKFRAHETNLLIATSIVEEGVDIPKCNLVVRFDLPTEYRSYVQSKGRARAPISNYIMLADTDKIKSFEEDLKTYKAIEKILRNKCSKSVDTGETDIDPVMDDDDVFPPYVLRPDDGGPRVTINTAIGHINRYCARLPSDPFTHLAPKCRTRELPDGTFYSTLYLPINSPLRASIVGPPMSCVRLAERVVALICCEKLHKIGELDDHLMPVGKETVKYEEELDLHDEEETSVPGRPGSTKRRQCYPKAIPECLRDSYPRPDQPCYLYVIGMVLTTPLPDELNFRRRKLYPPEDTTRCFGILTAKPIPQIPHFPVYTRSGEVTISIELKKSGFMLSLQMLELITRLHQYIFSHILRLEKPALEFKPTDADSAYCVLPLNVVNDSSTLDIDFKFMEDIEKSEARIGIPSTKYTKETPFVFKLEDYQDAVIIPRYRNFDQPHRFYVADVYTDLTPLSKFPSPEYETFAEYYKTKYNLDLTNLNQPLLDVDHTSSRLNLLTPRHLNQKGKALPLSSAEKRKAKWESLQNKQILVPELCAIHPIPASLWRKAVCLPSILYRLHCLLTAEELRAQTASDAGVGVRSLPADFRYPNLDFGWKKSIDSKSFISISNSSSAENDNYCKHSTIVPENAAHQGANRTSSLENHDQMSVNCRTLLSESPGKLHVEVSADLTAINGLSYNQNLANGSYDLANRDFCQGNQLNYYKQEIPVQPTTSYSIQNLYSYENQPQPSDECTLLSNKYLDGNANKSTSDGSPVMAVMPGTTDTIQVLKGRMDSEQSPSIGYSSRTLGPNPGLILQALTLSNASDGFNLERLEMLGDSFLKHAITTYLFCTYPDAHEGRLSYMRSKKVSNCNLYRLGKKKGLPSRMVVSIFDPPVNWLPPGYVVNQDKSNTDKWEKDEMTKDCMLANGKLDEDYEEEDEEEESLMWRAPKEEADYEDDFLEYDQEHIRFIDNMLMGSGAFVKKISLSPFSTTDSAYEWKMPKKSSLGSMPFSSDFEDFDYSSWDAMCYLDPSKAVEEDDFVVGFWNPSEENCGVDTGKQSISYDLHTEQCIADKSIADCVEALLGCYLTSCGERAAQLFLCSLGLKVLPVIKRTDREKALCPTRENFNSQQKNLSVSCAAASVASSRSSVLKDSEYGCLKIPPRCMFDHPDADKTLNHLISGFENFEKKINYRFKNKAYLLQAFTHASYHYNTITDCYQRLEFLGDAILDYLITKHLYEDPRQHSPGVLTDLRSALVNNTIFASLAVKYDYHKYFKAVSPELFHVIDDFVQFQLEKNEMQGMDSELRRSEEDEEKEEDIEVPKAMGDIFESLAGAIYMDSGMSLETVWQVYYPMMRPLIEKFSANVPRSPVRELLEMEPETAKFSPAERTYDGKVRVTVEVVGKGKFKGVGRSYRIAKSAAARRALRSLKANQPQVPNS

[14] = system: pre-miR-21; experiment: Differential scanning fluorimetry; type: binding; conditions: titration up to 20-25 μM
[15] = target: pre-miR-21; experiment: Fluorescence displacement assay; type: binding; conditions: data not shown
[16] = XTT, ATCC CRL-1790, 24 hours post-treatment

Question: Which “GI50 HCT-116 in words” value ([1]; XTT, 24 hours post-treatment) does the source give for “1,5-bis[3-(2-hydroxyethylamino)propylamino]anthracene-9,10-dione hydrochloride [Compound 6]” here?
Answer: The value was “high nanomolar”.

Question: And the GI50 ([1]; XTT, 24 hours post-treatment)?
Answer: The GI50 was 3200 ± 600 nM.

Question: And the GI50 [2, 16]?
Answer: Its GI50 is 1100 ± 800 nM.

Question: Which “Tm change of tRNA (Lys,3)” value [3] does the source give for CCCC[C@H]1CCCCCCc2[nH]c(/C=C3\N=CC(c4ccc[nH]4)=C3OC)cc21 [Compound 1, butylcycloheptyl prodiginine] here?
Answer: The value was “did not significantly change the Tm”.

Question: And the “reduction of expression level of the other tested miRs” value [4]?
Answer: The value was no more than 30%.

Question: What about the “reduction of miR-21 levels” value [5] of the same molecule?
Answer: Its value is ~ 80%.

Question: And the “DSC thermal transition Tm1 of pre-miR-21 in the presence of compound” value [6]?
Answer: Its value is 42.3 °C.

Question: What about the “DSC thermal transition Tm2 of pre-miR-21 in the presence of compound” value [6] of the same molecule?
Answer: The value was 68.0 °C.

Question: What about the “reduction of cell number” value ([1]; 0.05 μM, 24-hours post-treatment) of the same molecule?
Answer: The value was 55%.

Question: And the cell death ([1]; concentration > 0.5 μM, 24 h)?
Answer: Its cell death is “complete cell death”.

Question: And the GI50 ([1]; XTT, 24 hours post-treatment)?
Answer: The GI50 was 35 ± 3 nM.

Question: And the IC50 ([1]; read-out: cellular growth inhibitory activity, HCT-116, as restated in text)?
Answer: Its IC50 is 35 nM and ~35 nM.

Question: What about the “Tm change of HIV TAR” value [7] of the same molecule?
Answer: Its value is “did not significantly change the Tm”.

Question: And the “Tm change of pre-miR-638” value [8]?
Answer: Its value is “did not significantly change the Tm; also recorded: no Tm shift was observed”.

Question: And the PTEN transcript upregulation ([9]; by 8 hours post-treatment)?
Answer: The PTEN transcript upregulation was 2 fold.

Question: What about the PTEN transcript upregulation ([9]; by 36 hours post-treatment) of the same molecule?
Answer: The PTEN transcript upregulation was 2 – 4 fold.

Question: And the pre-miR-21 expression level [10]?
Answer: Its pre-miR-21 expression level is “did not significantly change”.

Question: What about the PDCD4 transcript upregulation ([11]; by 8 hours post-treatment) of the same molecule?
Answer: Its PDCD4 transcript upregulation is 2 fold.

Question: And the PDCD4 transcript upregulation ([11]; by 36 hours post-treatment)?
Answer: The PDCD4 transcript upregulation was 2 – 4 fold.

Question: And the “Pdcd4 and PTEN protein levels” value [12]?
Answer: The value was “time dependent increase”.

Question: What about the GI50 [2, 16] of the same molecule?
Answer: Its GI50 is no less than 10000 nM.

Question: And the “shift in Tm in the presence of Dicer” value ([13]; 50 μM compound, DSF)?
Answer: Its value is −2.8 °C.

Question: And the “shift in Tm in the presence of Dicer” value ([13]; 100 μM compound, DSF)?
Answer: The value was −0.6 °C.

Question: What about the “inhibition of Dicer processing of pre-miR-21, gel shift” value ([13]; 50 and 100 μM, 10U Dicer per 10 μM pre-miR-21) of the same molecule?
Answer: Its value is “dose dependent inhibition of Dicer processing”.

Question: And the “Tm of pre-miR-21 under Dicer reaction conditions” value ([13]; in the presence of 10 μM compound, DSF)?
Answer: Its value is 62.2 °C.

Question: What does the source list for COC1=CC(c2cc3ccccc3[nH]2)=N/C1=C\c1[nH]c(C)cc1C [Compound 2, obatoclax, reference compound]?
Answer: GI50 ([1]; Homo sapiens, HCT-116, 24 h): 100 ± 10 nM; GI50 ([2]; Homo sapiens, 24 h): ≥ 10000 nM

Question: Which results are given for CCCCCC1=C/C(=C/c2[nH]c(-c3ccc[nH]3)cc2OC)N=C1C [Compound 3, prodigiosin, reference compound]?
Answer: GI50 ([1]; Homo sapiens, HCT-116, 24 h): 240 ± 40 nM; GI50 ([2]; Homo sapiens, 24 h): ≥ 10000 nM

Question: For CC[C@@]1(O)C[C@H](O[C@H]2C[C@H](N(C)C)[C@H](O)[C@H](C)O2)c2c(cc3c(c2O)C(=O)c2c(O)cccc2C3=O)[C@H]1C(=O)OC [Compound 4, aklavin], which “GI50 HCT-116 in words” value ([1]; XTT, 24 hours post-treatment) is on record?
Answer: The value was “high nanomolar”.

Question: And the GI50 ([1]; XTT, 24 hours post-treatment)?
Answer: The GI50 was 570 ± 60 nM.

Question: And the GI50 [2, 16]?
Answer: The GI50 was 1700 ± 400 nM.

Question: For COc1cc2c3c4c1Oc1cc5c(cc1O4)[C@@H](Cc1ccc(O)c(c1)Oc1ccc(cc1)C[C@@H]3N(C)CC2)N(C)CC5 [Compound 5, trigilletine], which GI50 ([1]; Homo sapiens, HCT-116, 24 h) is on record?
Answer: Its GI50 is 3500 ± 500 nM.

Question: And the “GI50 HCT-116 in words” value ([1]; XTT, 24 hours post-treatment)?
Answer: The value was “high nanomolar”.

Question: And the GI50 ([2]; Homo sapiens, 24 h)?
Answer: The GI50 was 1000 ± 200 nM.

Question: CN1CCCC2C(c3ccccc3)C(C3=NCCCC3)C(c3ccccc3)CC21 (stereo not drawn) [Compound 7, Lobinaline] was tested. Which GI50 ([1]; XTT, 24 hours post-treatment) did it give?
Answer: The GI50 was no less than 10000 nM.

Question: What about the GI50 [2, 16] of the same molecule?
Answer: The GI50 was greater than 10000 nM.

Question: What does the source list for C[C@@H](N)C(=O)N[C@H]1CO[C@H](O)[C@H](N)[C@H]1O [Compound 8, prumycin]?
Answer: GI50 ([1]; XTT, 24 hours post-treatment): ≥ 10000 nM; GI50 [2, 16]: 5100 ± 100 nM

Question: How did the GI50 ([1]; XTT, 24 hours post-treatment) turn out when COc1cc2c3c(cc4ccccc4c3c1OC)N(C)CC2 [Compound 9, dehydronuciferin] was run?
Answer: The GI50 was no less than 10000 nM.

Question: And the GI50 [2, 16]?
Answer: The GI50 was greater than 10000 nM.

Question: How did the GI50 ([1]; Homo sapiens, HCT-116, 24 h) turn out when O=c1[nH]cc(F)c(=O)[nH]1 [Compound 10, 5-fluorouracil, reference compound] was run?
Answer: The GI50 was 720 ± 20 nM.

Question: And the GI50 ([2]; Homo sapiens, 24 h)?
Answer: The GI50 was 2000 ± 200 nM.

Question: With CC1(C)CCC(c2ccc(Cl)cc2)=C(CN2CCN(c3ccc(C(=O)NS(=O)(=O)c4ccc(N[C@H](CCN5CCOCC5)CSc5ccccc5)c(S(=O)(=O)C(F)(F)F)c4)cc3)CC2)C1 [Navitoclax] as the molecule, how does the “interaction with pre-miR-21 in DSF” value [14] read?
Answer: Its value is “no significant interaction”.

Question: And the “apparent binding affinity (Kd app)” value [15]?
Answer: Its value is “did not show apparent binding affinity”.
